The text below walks through data of publication PMC3475971 (Analytical and Bioanalytical Chemistry, 2012).

Structures are written as SMILES.

What all share (format): binding
In test [1] the target is T1, cyclin G-associated kinase (GAK) (Homo sapiens, UniProt O14976).
T1 sequence (O14976 20-347): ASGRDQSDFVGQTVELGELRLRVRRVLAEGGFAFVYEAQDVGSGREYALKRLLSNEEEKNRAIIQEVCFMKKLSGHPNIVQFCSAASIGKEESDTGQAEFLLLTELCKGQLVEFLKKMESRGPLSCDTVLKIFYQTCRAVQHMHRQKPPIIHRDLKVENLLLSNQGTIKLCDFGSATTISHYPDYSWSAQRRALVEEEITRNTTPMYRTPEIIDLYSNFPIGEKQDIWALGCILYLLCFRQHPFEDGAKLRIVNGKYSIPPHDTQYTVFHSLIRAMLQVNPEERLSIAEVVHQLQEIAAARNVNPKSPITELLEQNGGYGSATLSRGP
The test is described as follows: Fragment screening by zonal weak affinity chromatography.

The target in test [2] is T1, cyclin G-associated kinase (GAK). The test is described as follows: Frontal affinity chromatography on GAK capillary column. A digest of the protocol:
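Human GAK residues 20–347 expressed in E. coli Rosetta (DE3), Ni-NTA and gel-filtration purified, tag removed with TEV protease, then coupled by reductive amination to aldehyde-silica capillary (100 × 0.5 mm). Frontal analysis: 20 mM ammonium acetate pH 6.8, 18 μL/min, 22 °C. Ligand 0.025–0.750 mM, UV 214 nm; DMSO void marker. Saturation moles versus concentration fitted (one-site plus linear nonspecific) for Btot and KD.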

Another test has as its system GAK. The test is described as follows: Thermal shift assay. As to conditions: thermal shift assay performed as described in [32].

Broadly, the Kd is the free concentration of one partner at which half of the binding sites on the other are occupied at equilibrium, for simple one-to-one binding. A lower Kd goes with a tighter complex. As to `Nc1ncnc2c1ncn2[C@@H]1O[C@H](CO)[C@@H](O)[C@H]1O` [adenosine], the equilibrium dissociation constant (Kd) in test [1] stood at 41 µM; in test [2], 63 µM.
In the case of `O=c1c(O)c(-c2ccc(O)c(O)c2)oc2cc(O)cc(O)c12` [Quercetin], the “increase of melting temperature (ΔTm) of GAK” value with GAK turned out to be 9.4 °C.
